From PMC4241044 (Journal of Clinical Pharmacology, 2014)
Where two headings read alike, the source gives them in different places. Marks after values point to notes of the source that are not given here.

How the values were obtained:
[1] = cited from earlier work
[2] = 2.5–10 mg dose range under fasting conditions and 10–20 mg dose range under fed conditions; ref previous Phase I studies; cited from earlier work
[3] = assay type: in vivo, human; conditions: for AUC(0-inf) / Cmax / Vd/F / Tmax / half-life: human, plasma, oral; for Tmax: median (minimum–maximum); for half-life: t½; for increase in AUC∞ / increase in Cmax: compared with normal renal function; for DNAUC∞ (dose-normalized AUC∞) / DNCmax (dose-normalized Cmax): dose-normalized to 10 mg
[4] = steady-state erythromycin; previous Phase I drug–drug interaction study; cited from earlier work
Factor Xa activity = Factor Xa activity (Homo sapiens, UniProt P00742); experiment: Factor Xa inhibition in plasma; assay type: in vivo
[5] = previous study, cited from earlier work
Safety and tolerability = assay type: in vivo, human
Outline: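 Monitoring was continuous and covered bleeding events and other treatment-emergent adverse events, with severity and relation to study drugs. Vital signs, ECG, haematology, clinical chemistry, PT/aPTT and urinalysis were checked, plus regular physical examinations. Subjects were grouped by Cockcroft–Gault CLCR. […] Analysis included all subjects receiving ≥1 study-drug dose.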

[6] = Rivaroxaban urine pharmacokinetics; assay type: in vivo, human; conditions: arithmetic mean (SD); for CL renal: human, urine and plasma, oral, CLR, renal clearance
prothrombin time (PT) = experiment: Prothrombin time prolongation in plasma; assay type: in vivo, human
Outline: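 Subjects were grouped by mean of two Cockcroft–Gault CLCR estimates: ≥80 (normal), 50–79 (mild) and 30–49 mL/min (moderate). […] PT blood was drawn at −1 h (baseline) and 0.5–48 h post-dose. […] Log-transformed geometric mean ratios with 90% CI; completers only.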

[7] = Erythromycin trough plasma concentrations, attainment of steady state; assay type: in vivo, human; conditions: erythromycin 500 mg tid, visual inspection
Outline: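 Erythromycin 500 mg tid was given for 6 days in treatment periods 2 and 3. Trough plasma was sampled before the morning erythromycin dose on days 2–6 and on the morning of day 7, then stored frozen. Assay was LC/MS/MS after methanol protein precipitation, on a reverse-phase column at 40 °C. Steady state was judged visually from concentration–time plots.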

[8] = Mild RI, rivaroxaban 10 mg + erythromycin 500 mg tid
[9] = Moderate RI, rivaroxaban 10 mg + erythromycin 500 mg tid
[10] = 10 mg, geometric mean, Normal RF, rivaroxaban 10 mg
[11] = 10 mg, rivaroxaban 10 mg, mild renal impairment, arithmetic mean (SD)
[12] = rivaroxaban 5 mg + erythromycin 500 mg tid, mild renal impairment, arithmetic mean (SD)
[13] = rivaroxaban 5 mg + erythromycin 500 mg tid, moderate renal impairment, arithmetic mean (SD)
[14] = rivaroxaban 10 mg + erythromycin 500 mg tid, normal renal function, arithmetic mean (SD)
[15] = rivaroxaban 10 mg + erythromycin 500 mg tid, moderate renal impairment, arithmetic mean (SD)
[16] = rivaroxaban 5 mg + erythromycin 500 mg tid, mild renal impairment
[17] = rivaroxaban 10 mg + erythromycin 500 mg tid, moderate renal impairment
[18] = mild renal impairment, rivaroxaban 10 mg with steady-state erythromycin, rivaroxaban 10 mg alone
[19] = mild renal impairment, rivaroxaban 10 mg
[20] = moderate renal impairment, rivaroxaban 10 mg with steady-state erythromycin, rivaroxaban 10 mg alone
[21] = moderate renal impairment, rivaroxaban 10 mg
[22] = mild renal impairment vs normal renal function, rivaroxaban 10 mg
[23] = moderate renal impairment vs normal renal function, rivaroxaban 10 mg
[24] = normal renal function, rivaroxaban 10 mg + erythromycin vs rivaroxaban alone
[25] = rivaroxaban 5 mg + erythromycin 500 mg tid, moderate renal impairment
[26] = rivaroxaban 10 mg + erythromycin 500 mg tid, mild renal impairment
[27] = rivaroxaban 10 mg + erythromycin 500 mg tid, normal renal function

Chain of Factor Xa activity (P00742 235-488 limits assumed): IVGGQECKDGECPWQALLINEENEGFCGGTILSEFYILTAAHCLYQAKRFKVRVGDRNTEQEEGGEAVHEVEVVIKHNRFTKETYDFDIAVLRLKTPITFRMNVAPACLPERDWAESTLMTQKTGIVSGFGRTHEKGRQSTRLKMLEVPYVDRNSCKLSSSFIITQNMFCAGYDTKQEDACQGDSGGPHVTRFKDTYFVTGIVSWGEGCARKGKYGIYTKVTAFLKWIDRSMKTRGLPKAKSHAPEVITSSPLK
Chain of Factor Xa activity (P00742 41-179 partner limits assumed): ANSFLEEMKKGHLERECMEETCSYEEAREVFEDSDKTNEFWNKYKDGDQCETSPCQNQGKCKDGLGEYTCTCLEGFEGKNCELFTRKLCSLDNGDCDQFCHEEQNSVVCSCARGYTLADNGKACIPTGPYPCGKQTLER

In the case of `O=C(NC[C@H]1CN(c2ccc(N3CCOCC3=O)cc2)C(=O)O1)c1ccc(Cl)s1` [Rivaroxaban, rivaroxaban], the “dose metabolized via CYP2J2” value [1] is listed as 14%, the “dose metabolized via CYP3A4/3A5” value [1] is listed as “approximately 18%” and the “dose metabolized via CYP-independent hydrolysis” value [1] is listed as 14%. The “drug excreted unchanged by the kidneys” value [1] was “approximately 36%”, the “fraction of the absorbed dose hepatically metabolized” value ([1]; via CYP3A4/3A5, CYP2J2 and CYP-independent mechanisms) was “approximately two-thirds” and the “fraction of the absorbed dose eliminated as unchanged drug in the urine” value ([1]; via P-gp-mediated and ABCG2-mediated secretion) was “third”. For the same molecule, the “dose proportionality (based on AUC)” value [2] was “dose-proportional”, the “AUC∞, geometric mean” value [3, 8] was 3,078.7 ng · h/mL and the “Cmax, geometric mean” value [3, 8] was 277.2 ng/mL. For the same molecule, the “Cmax, geometric mean” value [3, 9] was 292.42 ng/mL, the “AUC∞, geometric mean” value ([3]; Moderate RI, rivaroxaban 10 mg + erythromycin 500 mg tid, n = 7) was 3,475.5 ^a ng · h/mL and the “Cmax, geometric mean” value ([3]; Normal RF, rivaroxaban 10 mg) was 178.17 ng/mL. It also gave an AUC(0-inf) ([3]; 10 mg, geometric mean, Mild RI, rivaroxaban 10 mg) of 2000 ng·h/mL, an AUC(0-inf) ([3]; 10 mg, geometric mean, Moderate RI, rivaroxaban 10 mg) of 2040 ng·h/mL and an AUC(0-inf) [3, 10] of 1750 ng·h/mL. For the same molecule, the AUC(0-inf) [3, 11] was 2020 ng·h/mL, the Cmax [3, 10] was 178 ng/mL and the Vd/F [3, 11] was 77.3 L. It also gave a Tmax ([3]; 10 mg, rivaroxaban 10 mg, mild renal impairment) of 3 h, a Tmax ([3]; 10 mg, rivaroxaban 10 mg, moderate renal impairment) of 3 h and a half-life [3, 11] of 9.9 h. The AUC(0-inf) [3, 12] was 1970 ng·h/mL, the AUC(0-inf) [3, 13] was 1980 ng·h/mL and the AUC(0-inf) [3, 14] was 2470 ng·h/mL. The Cmax [3, 15] was 323 ng/mL, the Cmax [3, 14] was 256 ng/mL and the Vd/F [3, 12] was 37.5 L. For the same molecule, the Vd/F ([3]; rivaroxaban 10 mg + erythromycin 500 mg tid, mild renal impairment, arithmetic mean (SD)) was 46 L, the Vd/F [3, 15] was 40.9 L and the Vd/F [3, 14] was 44.2 L. The Tmax [3, 16] was 3 h, the Tmax [3, 17] was 3 h and the half-life [3, 13] was 10 h. The “increase in AUC∞” value [3, 18] was “approximately 76%”, the “increase in Cmax” value [3, 18] was ~56% and the “increase in AUC∞” value [3, 19] was “approximately 15%”. The “increase in Cmax” value [3, 19] was ~23%, the “increase in AUC∞” value [3, 20] was ~99% and the “increase in Cmax” value [3, 20] was ~64%. The “increase in AUC∞” value [3, 21] was “approximately 17%”, the “increase in Cmax” value [3, 21] was ~36% and the “DNAUC∞ (dose-normalized AUC∞)” value [3, 12] was 3,935 (1,671) ng · h/mL. For the same molecule, the “DNCmax (dose-normalized Cmax)” value [3, 12] was 358 (109) ng/mL, the “DNAUC∞ (dose-normalized AUC∞)” value [3, 13] was 3,961 (1,020) ng · h/mL and the “DNCmax (dose-normalized Cmax)” value [3, 13] was 329 (104) ng/mL. For the same molecule, the “increase in AUC∞” value [4] was “approximately 34%”, the “increase in Cmax” value [4] was “approximately 34%” and the “Factor Xa inhibition AUC0–48h, geometric mean” value (Factor Xa activity; [9]) was 842.3. For the same molecule, the “Factor Xa inhibition Emax, geometric mean” value (Factor Xa activity; [9]) was 53.61, the “Factor Xa inhibition AUC0–48h, geometric mean” value (Factor Xa activity; Normal RF, rivaroxaban 10 mg) was 593.43 and the “Factor Xa inhibition Emax, geometric mean” value (Factor Xa activity; Normal RF, rivaroxaban 10 mg) was 39.38. The “increase in Factor Xa inhibition AUC0–48h” value (Factor Xa activity; [22]) was “approximately 16%”, the “increase in Factor Xa inhibition Emax” value (Factor Xa activity; [22]) was ~17% and the “increase in Factor Xa inhibition AUC0–48h” value (Factor Xa activity; [23]) was “approximately 3%”. For the same molecule, the “increase in Factor Xa inhibition Emax” value (Factor Xa activity; [23]) was ~17%, the “Factor Xa inhibition AUC0–48h lower by” value (Factor Xa activity; [24]) was “approximately 8%” and the “increase in Factor Xa inhibition Emax” value (Factor Xa activity; [24]) was “approximately 18%”. For the same molecule, the “increase in AUC∞” value ([5]; mild renal impairment vs normal renal function) was “approximately 44%”, the “increase in AUC∞” value ([5]; moderate renal impairment vs normal renal function) was ~52% and the “subjects reporting bleeding events” value (Safety and tolerability; 1 NRF, 3 moderate RI, all mild in intensity, of 29 enrolled) was “Four”. The tolerability (Safety and tolerability; single dose 5 mg or 10 mg, regardless of renal function and erythromycin co-administration) was “well tolerated”, the CL renal [6, 16] was 15.9 mL/min and the CL renal [6, 25] was 9.25 mL/min. The CL renal [6, 26] was 19.2 mL/min, the CL renal [6, 17] was 13.3 mL/min and the CL renal [6, 27] was 34.3 mL/min. For the same molecule, the “Ae, cumulative amount excreted into the urine over 48 hours” value (“Ae … over 48 hours” for short) [6, 16] was 1.56 (0.692) mg, the “Ae … over 48 hours” value [6, 25] was 1.04 (0.531) mg and the “Ae … over 48 hours” value [6, 26] was 3.29 (0.893) mg. For the same molecule, the “Ae … over 48 hours” value [6, 17] was 2.74 (1.10) mg, the “Ae … over 48 hours” value [6, 27] was 4.80 (0.851) mg and the “Ae … over 48 hours” value ([6]; rivaroxaban 10 mg, mild renal impairment) was 2.49 (0.697) ^a mg. For the same molecule, the “Ae … over 48 hours” value ([6]; rivaroxaban 10 mg, moderate renal impairment) was 1.30 (0.654) mg, the “Ae … over 48 hours” value ([6]; rivaroxaban 10 mg, normal renal function) was 3.51 (0.773) mg and the “Prothrombin time AUC0–48h, geometric mean” value (shortened to “Prothrombin time AUC0–48h”) (prothrombin time (PT); [8]) was 118.7. The “Prothrombin time Emax, geometric mean” value (prothrombin time (PT); [8]) was 9.85, the “Prothrombin time AUC0–48h” value (prothrombin time (PT); [9]) was 115.1 and the “Prothrombin time Emax, geometric mean” value (prothrombin time (PT); [9]) was 10.02. The “Prothrombin time AUC0–48h” value (prothrombin time (PT); Normal RF, rivaroxaban 10 mg) was 67.82, the “Prothrombin time Emax, geometric mean” value (prothrombin time (PT); Normal RF, rivaroxaban 10 mg) was 8.24 and the “increase in PT Emax” value (prothrombin time (PT); [22]) was ~5%. The “change in PT AUC0–48h” value (prothrombin time (PT); [23]) was “did not seem to change significantly”, the “change in PT Emax” value (prothrombin time (PT); [23]) was “did not seem to change significantly” and the “increase in PT AUC0–48h” value (prothrombin time (PT); [24]) was “approximately 22%”. For the same molecule, the “increase in PT Emax” value (prothrombin time (PT); [24]) was ~10%.

For `CC[C@H]1OC(=O)[C@H](C)[C@@H](O[C@H]2C[C@@](C)(OC)[C@@H](O)[C@H](C)O2)[C@H](C)[C@@H](O[C@@H]2O[C@H](C)C[C@H](N(C)C)[C@H]2O)[C@](C)(O)C[C@@H](C)C(=O)[C@H](C)[C@@H](O)[C@]1(C)O` [erythromycin], the “attainment of steady-state plasma concentrations” value [7] was “obtained by the morning of day 5”.
